Measurements from ChEMBL document CHEMBL4706589, “Discovery of 5-bromo-4-phenoxy-N-phenylpyrimidin-2-amine derivatives as novel ULK1 inhibitors that block autophagy and induce apoptosis in non-small cell lung cancer” (Eur J Med Chem, 2020).

Tests used:
[1] = molecular target: T1, Serine/threonine-protein kinase ULK1 (Homo sapiens) (UniProt O75385); assay: Inhibition of recombinant human ULK1 at 10 uM preincubated for 60 mins followed by substrate addition and measured after 30 mins by ADP-glo assay; details: time 90.0 min
T1 sequence (whole entry): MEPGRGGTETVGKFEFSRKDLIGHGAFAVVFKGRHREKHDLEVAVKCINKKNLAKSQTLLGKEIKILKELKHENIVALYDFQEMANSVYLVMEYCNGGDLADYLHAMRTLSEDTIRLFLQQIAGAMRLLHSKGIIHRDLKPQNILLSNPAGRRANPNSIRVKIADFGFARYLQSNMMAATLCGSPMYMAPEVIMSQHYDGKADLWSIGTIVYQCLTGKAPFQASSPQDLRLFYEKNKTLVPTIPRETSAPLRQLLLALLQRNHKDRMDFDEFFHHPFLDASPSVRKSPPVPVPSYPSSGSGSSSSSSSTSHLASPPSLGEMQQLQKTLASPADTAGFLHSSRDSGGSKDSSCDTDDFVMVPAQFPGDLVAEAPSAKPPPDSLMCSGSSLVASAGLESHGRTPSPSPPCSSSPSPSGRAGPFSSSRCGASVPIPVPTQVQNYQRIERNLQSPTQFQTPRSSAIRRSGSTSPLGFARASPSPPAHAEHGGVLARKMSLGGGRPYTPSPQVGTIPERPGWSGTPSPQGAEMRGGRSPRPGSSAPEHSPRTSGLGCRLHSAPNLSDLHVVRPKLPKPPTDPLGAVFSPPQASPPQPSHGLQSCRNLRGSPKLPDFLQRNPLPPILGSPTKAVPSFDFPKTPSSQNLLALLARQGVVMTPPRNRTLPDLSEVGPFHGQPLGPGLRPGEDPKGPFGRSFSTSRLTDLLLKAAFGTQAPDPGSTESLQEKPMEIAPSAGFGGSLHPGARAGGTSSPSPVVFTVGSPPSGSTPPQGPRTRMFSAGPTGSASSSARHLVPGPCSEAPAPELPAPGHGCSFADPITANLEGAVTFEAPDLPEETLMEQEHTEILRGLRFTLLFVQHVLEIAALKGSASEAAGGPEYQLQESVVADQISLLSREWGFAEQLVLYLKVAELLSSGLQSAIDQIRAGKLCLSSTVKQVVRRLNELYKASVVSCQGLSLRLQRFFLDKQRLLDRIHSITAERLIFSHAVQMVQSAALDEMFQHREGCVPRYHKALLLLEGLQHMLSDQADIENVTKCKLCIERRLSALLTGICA
Method in brief: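 Recombinant ULK1 activity was measured by ADP-Glo luminescence of ADP formed, in 40 mM Tris pH 7.5, 20 mM MgCl₂, 0.1 mg/ml BSA and […]. After the kinase reaction, plates were mixed 2 min and held 40 min at room temperature. Detection reagent was then added for 30 min at room temperature before luminescence was read.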

A549 = assay: Antiproliferative activity against human A549 cells assessed as reduction in cell viability after 24 hrs by MTT assay; format: functional, cell-based; details: A549, 24 h
Method in brief: (§1)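 Cells seeded at 5.5 × 10⁴ cells/mL in 96-well plates and grown 24 h before exposure to graded compound concentrations. Viability read by MTT after 24 h. A549, MCF-7 and MDA-MB-468 were kept in DMEM with 10% FBS under 5% CO₂; HL60 and U937 in RPMI 1640 with 10% FBS. IC50 taken as mean of triplicate tests.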

U-937 = assay: Antiproliferative activity against human U937 cells assessed as reduction in cell viability after 24 hrs by MTT assay; format: functional, cell-based; details: U-937, 24 h; method in brief: as §1
HL-60 = assay: Antiproliferative activity against human HL60 cells assessed as reduction in cell viability after 24 hrs by MTT assay; format: functional, cell-based; details: HL-60, 24 h; method in brief: as §1
MDA-MB-468 = assay: Antiproliferative activity against human MDA-MB-468 cells assessed as reduction in cell viability after 24 hrs by MTT assay; format: functional, cell-based; details: MDA-MB-468, 24 h; method in brief: as §1
MCF7 = assay: Antiproliferative activity against human MCF-7 cells assessed as reduction in cell viability after 24 hrs by MTT assay; format: functional, cell-based; details: MCF7, 24 h; method in brief: as §1

SMILES | inhibition [1] [%] | IC50 (A549) [µM] | IC50 (U-937) [µM] | IC50 (HL-60) [µM] | IC50 (MDA-MB-468) [µM] | IC50 (MCF7) [µM]
CNC(=O)c1ccccc1Oc1nc(Nc2ccc(Br)cc2)ncc1Br | 40.1 | 23.5 | > 50 | 39.7 | 36.6 | > 50
CNC(=O)c1ccccc1Oc1nc(Nc2ccccc2OC)ncc1Br | 19.2 | 40.5 | 52.1 | > 50 | > 50 | > 50
Cc1cccc(Nc2ncc(Br)c(Oc3cc(Cl)cc(Cl)c3)n2)c1 | 3.78 | 43.9 | > 50 | > 50 | > 50 | > 50
CNC(=O)c1ccccc1Oc1nc(Nc2cccc(C(F)(F)F)c2)ncc1Br | 38.8 | 28.3 | 45.5 | 44 | 32.8 | 57.8
CNC(=O)c1ccccc1Oc1nc(Nc2cc(OC)c(OC)c(OC)c2)ncc1Br |  | 6.78 | 25.1 | 18.9 | 18.4 | 26.2
CNC(=O)c1ccccc1Oc1nc(Nc2ccc(C)cc2C)ncc1Br | 38.2 | 27.3 | 49.6 | 32.3 | 40.7 | 44.7
CNC(=O)c1ccccc1Oc1nc(Nc2cccc(C)c2)ncc1Br | 73.7 | 6.1 | 15.9 | 16.2 | 18.6 | 16.6
Cc1cccc(Nc2ncc(Br)c(Oc3ccc(Br)cc3)n2)c1 | 25.7 | 10.3 | 18.6 | 14.7 | 31.3 | 19.1
CNC(=O)c1ccccc1Oc1nc(Nc2ccc(Cl)cc2F)ncc1Br | 17.8 | 38.1 | > 50 | > 50 | > 50 | > 50
Cc1cccc(Nc2ncc(Br)c(Oc3cccc(F)c3)n2)c1 | 49.3 | 13.9 | 19.4 | 15.5 | 29.2 | 26.8
Cc1cccc(Nc2ncc(Br)c(Oc3cccc([N+](=O)[O-])c3)n2)c1 | 40.2 | 24.6 | 51.2 | 38.7 | 36.7 | > 50
CCN(CC)CCNc1ccnc(Nc2cc(OC)c(OC)c(OC)c2)n1 | 13.4 | 46.4 | > 50 | > 50 | > 50 | > 50
O=[N+]([O-])c1ccc(Oc2nc(Nc3ccc(Br)cc3)ncc2Br)c(F)c1 | 12.5 | 51 | > 50 | > 50 | > 50 | > 50
O=[N+]([O-])c1ccc(Oc2nc(Nc3ccc(Cl)cc3)ncc2Br)c(F)c1 | 15.7 | 37.6 | 43.1 | > 50 | > 50 | > 50
CNC(=O)c1ccccc1Oc1nc(Nc2cccc(Br)c2)ncc1Br | 62.7 | 10.6 | 49 | 38.7 | 31.9 | 42.5
CNC(=O)c1ccccc1Oc1nc(Nc2cccc(C(C)C)c2)ncc1Br | 84 | 7.14 | 14.1 | 17.5 | 19.4 | 26.5
CNC(=O)c1ccccc1Oc1nc(Nc2ccc3c(c2)OCO3)ncc1Br | 22.2 | > 50 | > 50 | > 50 | > 50 | > 50
CCOc1ccccc1Oc1nc(Nc2cccc(C)c2)ncc1Br | 75.7 | 20.3 | 38.6 | 34.7 | 31.4 | 39.1
CNC(=O)c1ccccc1Oc1nc(Nc2ccc(C(F)(F)F)cc2)ncc1Br | 21.6 | > 50 | > 50 | > 50 | > 50 | > 50
CCN(CC)CCNc1nc(Nc2cc(OC)c(OC)c(OC)c2)ncc1I | 44.9 | 16.9 | 22 | 21.6 | 32.3 | 32.7
COc1cc(Nc2ncc(I)c(NCCCN)n2)cc(OC)c1OC | 32.3 | 39.6 | 39.9 | 43.4 | > 50 | > 50
CNC(=O)c1ccccc1Oc1nc(Nc2ccccc2F)ncc1Br | 27.4 | 35.5 | > 50 | > 50 | > 50 | > 50
CNC(=O)c1ccccc1Oc1nc(Nc2cccc(OC)c2)ncc1Br | 50.5 | 6.23 | 24.3 | 16.2 | 17.8 | 18.2
COc1cc(Nc2nccc(NCCCN)n2)cc(OC)c1OC | 17.7 | 29.7 | > 50 | > 50 | 45.8 | > 50
Cc1cccc(Nc2ncc(Br)c(Oc3ccc(OCc4ccccc4)cc3)n2)c1 | 16.3 | 48.7 | > 50 | > 50 | > 50 | > 50
